The source made the active and inactive calls. The rule behind the calls is not given here.
Legend:
Format in all cases: cell-based
[1] = target: T1, Protein cereblon/Tyrosine-protein kinase BTK (Homo sapiens, UniProt Q06187+Q96SW2); test: PROTAC activity at BTK/CRBN protein protein interaction in human JeKo-1 cell assessed as degradation of BTK incubated for 17 hrs measured by Western blot analysis relative to control
In short: (§1)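 Ramos or JeKo-1 cells (2 × 10^6 per well) were exposed for 17 h to 3000–0.15 nM PROTAC in 3-fold steps. Cells were lysed and analysed by western blot, with BTK normalised to β-actin. DC50 and Dmax come from the dose-response; DC50 is the mean ± SD of two independent experiments.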
Target sequence in this assay (Q06187 2-659 limits assumed): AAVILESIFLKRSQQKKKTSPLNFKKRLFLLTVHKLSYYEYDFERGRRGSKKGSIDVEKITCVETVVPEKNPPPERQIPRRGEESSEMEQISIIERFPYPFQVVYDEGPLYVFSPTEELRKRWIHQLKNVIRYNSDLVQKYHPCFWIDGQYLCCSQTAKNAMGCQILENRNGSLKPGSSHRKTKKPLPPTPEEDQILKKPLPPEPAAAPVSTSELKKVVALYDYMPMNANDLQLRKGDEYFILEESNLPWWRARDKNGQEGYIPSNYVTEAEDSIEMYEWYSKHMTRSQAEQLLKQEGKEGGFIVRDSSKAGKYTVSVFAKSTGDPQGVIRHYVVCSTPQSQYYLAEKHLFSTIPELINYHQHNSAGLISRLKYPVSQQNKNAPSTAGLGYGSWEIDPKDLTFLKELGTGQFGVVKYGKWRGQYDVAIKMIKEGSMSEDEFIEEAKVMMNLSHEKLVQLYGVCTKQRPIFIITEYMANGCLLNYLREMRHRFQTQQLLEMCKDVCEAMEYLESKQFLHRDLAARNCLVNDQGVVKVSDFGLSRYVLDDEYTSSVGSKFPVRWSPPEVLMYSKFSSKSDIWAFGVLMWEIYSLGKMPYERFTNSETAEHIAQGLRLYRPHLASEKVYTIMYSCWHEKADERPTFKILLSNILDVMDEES
Target sequence in this assay (Q96SW2 whole entry partner): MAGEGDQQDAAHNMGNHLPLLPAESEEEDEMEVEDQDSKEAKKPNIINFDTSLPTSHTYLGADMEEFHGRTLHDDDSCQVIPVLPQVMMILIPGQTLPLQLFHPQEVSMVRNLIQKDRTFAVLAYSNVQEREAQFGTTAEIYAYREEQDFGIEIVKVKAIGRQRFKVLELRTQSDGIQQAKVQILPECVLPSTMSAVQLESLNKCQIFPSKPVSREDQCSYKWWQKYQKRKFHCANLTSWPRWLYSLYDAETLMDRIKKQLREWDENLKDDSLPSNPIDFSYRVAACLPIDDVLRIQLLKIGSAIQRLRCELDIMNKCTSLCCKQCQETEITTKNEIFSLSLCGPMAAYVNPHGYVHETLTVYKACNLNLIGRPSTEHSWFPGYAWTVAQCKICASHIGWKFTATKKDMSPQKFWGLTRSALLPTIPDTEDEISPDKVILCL

[2] = target: Tyrosine-protein kinase CSK (Homo sapiens) (UniProt P41240); test: Degradation of CSK in human TMD8 cells by measuring protein level at 111 nM for 6 hrs using label free proteomic analysis
Sequence of Tyrosine-protein kinase CSK (Homo sapiens) (P41240 2-450 limits assumed): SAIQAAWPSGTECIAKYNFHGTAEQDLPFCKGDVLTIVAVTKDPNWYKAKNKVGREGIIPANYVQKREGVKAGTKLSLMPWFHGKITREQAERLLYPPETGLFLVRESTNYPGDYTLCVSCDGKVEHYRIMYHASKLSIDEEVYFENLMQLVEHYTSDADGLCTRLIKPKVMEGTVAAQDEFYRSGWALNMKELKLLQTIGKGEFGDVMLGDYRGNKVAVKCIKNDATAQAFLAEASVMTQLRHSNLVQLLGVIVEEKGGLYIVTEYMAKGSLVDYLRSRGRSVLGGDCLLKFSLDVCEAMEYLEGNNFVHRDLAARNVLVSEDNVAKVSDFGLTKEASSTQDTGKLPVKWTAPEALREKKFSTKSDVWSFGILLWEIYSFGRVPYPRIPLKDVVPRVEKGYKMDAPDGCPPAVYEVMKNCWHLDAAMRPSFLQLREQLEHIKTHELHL
In short: (§2)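 TMD8 cells (2 × 10^6) given 111 nM or DMSO for 6 h in duplicate. Lysed in 5% SDS/50 mM TEAB pH 8.5. 200 μg protein reduced (10 mM DTT, 55 °C, 30 min), alkylated (50 mM iodoacetamide), S-Trap processed, then LC-MS/MS. Label-free matched-peptide quantitation against DMSO, human UniProt; Benjamini–Hochberg-corrected p-values.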

[3] = target: DNA-binding protein Ikaros (Homo sapiens) (UniProt Q13422); test: Degradation of IKZF1 in human TMD8 cells by measuring protein level at 111 nM for 6 hrs using label free proteomic analysis; in short: as §2
Sequence of DNA-binding protein Ikaros (Homo sapiens) (Q13422 whole entry): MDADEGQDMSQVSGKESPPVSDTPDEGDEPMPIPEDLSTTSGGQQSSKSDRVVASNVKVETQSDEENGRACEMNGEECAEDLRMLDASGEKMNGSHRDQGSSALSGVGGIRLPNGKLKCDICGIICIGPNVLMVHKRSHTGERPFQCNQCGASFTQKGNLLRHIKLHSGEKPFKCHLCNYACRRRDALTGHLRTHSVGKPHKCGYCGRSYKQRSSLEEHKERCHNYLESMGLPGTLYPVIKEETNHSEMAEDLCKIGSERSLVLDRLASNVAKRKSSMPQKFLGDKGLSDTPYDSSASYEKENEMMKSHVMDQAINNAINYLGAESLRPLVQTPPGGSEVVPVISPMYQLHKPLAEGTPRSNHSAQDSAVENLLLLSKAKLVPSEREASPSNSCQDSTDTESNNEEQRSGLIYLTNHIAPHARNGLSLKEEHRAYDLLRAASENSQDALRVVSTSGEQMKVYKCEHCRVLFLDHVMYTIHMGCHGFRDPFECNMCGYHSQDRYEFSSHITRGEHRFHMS

[4] = target: T1, Protein cereblon/Tyrosine-protein kinase BTK; test: PROTAC activity at BTK/CRBN protein protein interaction in human JeKo-1 cell assessed as degradation of BTK incubated for 17 hrs measured by Western blot analysis; in short: as §1
Target sequence in this assay (Q06187 whole entry): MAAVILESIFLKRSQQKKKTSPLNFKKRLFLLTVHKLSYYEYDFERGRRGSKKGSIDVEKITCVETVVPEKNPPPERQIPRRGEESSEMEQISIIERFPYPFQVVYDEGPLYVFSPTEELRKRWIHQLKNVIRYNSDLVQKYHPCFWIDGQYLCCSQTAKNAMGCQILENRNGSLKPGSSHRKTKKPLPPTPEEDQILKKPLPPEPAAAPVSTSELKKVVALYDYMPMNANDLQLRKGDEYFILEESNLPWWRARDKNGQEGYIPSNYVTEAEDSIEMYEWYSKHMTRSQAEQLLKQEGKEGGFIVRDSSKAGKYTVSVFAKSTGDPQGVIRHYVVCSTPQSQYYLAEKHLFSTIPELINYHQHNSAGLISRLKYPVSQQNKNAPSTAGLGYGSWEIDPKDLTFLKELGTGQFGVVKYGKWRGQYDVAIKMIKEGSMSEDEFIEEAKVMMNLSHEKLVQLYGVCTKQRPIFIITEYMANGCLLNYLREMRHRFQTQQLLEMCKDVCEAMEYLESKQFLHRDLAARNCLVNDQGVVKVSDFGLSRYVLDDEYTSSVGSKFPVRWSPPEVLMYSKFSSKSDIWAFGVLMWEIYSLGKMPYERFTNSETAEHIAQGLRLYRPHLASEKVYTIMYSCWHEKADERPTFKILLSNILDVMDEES
Target sequence in this assay (Q96SW2 whole entry): as the sequence (Q96SW2 whole entry partner) above

[5] = target: Tyrosine-protein kinase Lyn (Homo sapiens) (UniProt P07948); test: Degradation of LYN in human TMD8 cells by measuring protein level at 111 nM for 6 hrs using label free proteomic analysis; in short: as §2
Sequence of Tyrosine-protein kinase Lyn (Homo sapiens) (P07948 2-512 limits assumed): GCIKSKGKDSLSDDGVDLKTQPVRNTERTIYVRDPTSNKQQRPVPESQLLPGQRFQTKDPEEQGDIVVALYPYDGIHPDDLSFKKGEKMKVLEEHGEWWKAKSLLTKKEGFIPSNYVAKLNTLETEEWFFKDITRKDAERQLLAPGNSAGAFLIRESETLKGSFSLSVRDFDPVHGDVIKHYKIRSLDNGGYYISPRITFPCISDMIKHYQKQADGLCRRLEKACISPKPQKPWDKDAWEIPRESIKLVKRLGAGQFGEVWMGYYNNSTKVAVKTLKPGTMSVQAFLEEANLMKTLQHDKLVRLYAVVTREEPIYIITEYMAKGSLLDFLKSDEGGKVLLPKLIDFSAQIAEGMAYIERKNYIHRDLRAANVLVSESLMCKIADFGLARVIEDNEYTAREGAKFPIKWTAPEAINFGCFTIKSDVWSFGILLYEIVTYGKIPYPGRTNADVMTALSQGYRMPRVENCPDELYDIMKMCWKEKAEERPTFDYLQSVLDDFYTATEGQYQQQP

[6] = target: Tyrosine-protein kinase SYK (Homo sapiens) (UniProt P43405); test: Degradation of SYK in human TMD8 cells by measuring protein level at 111 nM for 6 hrs using label free proteomic analysis; in short: as §2
[7] = target: Eukaryotic peptide chain release factor GTP-binding subunit ERF3A (Homo sapiens) (UniProt P15170); test: Degradation of […] in human TMD8 cells by measuring protein level at 111 nM for 6 hrs using label free proteomic analysis; in short: as §2
Sequence of Eukaryotic peptide chain release factor GTP-binding subunit ERF3A (Homo sapiens) (P15170 whole entry): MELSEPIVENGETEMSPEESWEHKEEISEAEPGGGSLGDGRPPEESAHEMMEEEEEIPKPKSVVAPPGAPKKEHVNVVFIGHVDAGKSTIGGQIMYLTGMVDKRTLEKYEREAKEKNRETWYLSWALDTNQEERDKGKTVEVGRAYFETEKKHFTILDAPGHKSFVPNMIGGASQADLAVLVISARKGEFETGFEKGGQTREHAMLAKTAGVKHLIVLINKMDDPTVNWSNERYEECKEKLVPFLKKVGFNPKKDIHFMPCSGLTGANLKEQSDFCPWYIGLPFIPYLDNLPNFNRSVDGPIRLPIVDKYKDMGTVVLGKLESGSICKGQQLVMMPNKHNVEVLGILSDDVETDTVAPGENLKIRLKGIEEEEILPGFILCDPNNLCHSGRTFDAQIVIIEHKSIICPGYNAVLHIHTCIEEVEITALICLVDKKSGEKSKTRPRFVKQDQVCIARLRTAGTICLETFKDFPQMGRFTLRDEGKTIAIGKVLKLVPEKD

[8] = target: Tyrosine-protein kinase HCK (Homo sapiens) (UniProt P08631); test: Degradation of HCK in human TMD8 cells by measuring protein level at 111 nM for 6 hrs using label free proteomic analysis; in short: as §2
Sequence of Tyrosine-protein kinase HCK (Homo sapiens) (P08631 2-526 limits assumed): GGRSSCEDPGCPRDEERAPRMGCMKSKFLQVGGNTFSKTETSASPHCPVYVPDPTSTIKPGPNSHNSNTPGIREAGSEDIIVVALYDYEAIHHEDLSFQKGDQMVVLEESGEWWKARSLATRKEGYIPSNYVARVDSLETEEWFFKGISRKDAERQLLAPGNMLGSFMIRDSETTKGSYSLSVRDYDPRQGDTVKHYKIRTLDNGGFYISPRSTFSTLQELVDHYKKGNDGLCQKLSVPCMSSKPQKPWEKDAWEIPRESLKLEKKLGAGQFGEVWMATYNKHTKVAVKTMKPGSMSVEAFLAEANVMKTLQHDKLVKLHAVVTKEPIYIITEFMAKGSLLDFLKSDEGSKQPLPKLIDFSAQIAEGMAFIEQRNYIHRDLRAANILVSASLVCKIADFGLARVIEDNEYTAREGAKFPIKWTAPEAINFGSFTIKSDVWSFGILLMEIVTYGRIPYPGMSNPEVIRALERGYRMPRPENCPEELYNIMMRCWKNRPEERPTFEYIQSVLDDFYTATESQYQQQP

[9] = target: Zinc finger protein Aiolos (Homo sapiens) (UniProt Q9UKT9); test: Degradation of IKZF3 in human TMD8 cells by measuring protein level at 111 nM for 6 hrs using label free proteomic analysis; in short: as §2
Sequence of Zinc finger protein Aiolos (Homo sapiens) (Q9UKT9 whole entry): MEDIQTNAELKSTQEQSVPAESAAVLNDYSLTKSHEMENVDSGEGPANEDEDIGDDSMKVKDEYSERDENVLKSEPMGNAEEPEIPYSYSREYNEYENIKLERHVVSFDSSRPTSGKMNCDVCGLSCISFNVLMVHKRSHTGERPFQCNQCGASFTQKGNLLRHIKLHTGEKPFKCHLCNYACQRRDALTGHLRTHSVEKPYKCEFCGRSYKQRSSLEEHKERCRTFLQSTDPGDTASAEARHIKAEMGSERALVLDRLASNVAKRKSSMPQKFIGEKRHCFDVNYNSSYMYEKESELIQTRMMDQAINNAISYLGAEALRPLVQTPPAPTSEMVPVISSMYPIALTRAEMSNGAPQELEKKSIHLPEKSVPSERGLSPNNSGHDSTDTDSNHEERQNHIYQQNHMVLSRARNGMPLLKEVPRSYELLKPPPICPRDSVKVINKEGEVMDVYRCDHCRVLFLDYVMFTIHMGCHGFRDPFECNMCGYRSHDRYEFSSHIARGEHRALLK

[10] = target: T2, Zinc finger protein 280D (Homo sapiens) (UniProt Q6N043); test: Degradation of […] in human TMD8 cells by measuring protein level at 111 nM for 6 hrs using label free proteomic analysis; in short: as §2
T2 sequence (whole entry): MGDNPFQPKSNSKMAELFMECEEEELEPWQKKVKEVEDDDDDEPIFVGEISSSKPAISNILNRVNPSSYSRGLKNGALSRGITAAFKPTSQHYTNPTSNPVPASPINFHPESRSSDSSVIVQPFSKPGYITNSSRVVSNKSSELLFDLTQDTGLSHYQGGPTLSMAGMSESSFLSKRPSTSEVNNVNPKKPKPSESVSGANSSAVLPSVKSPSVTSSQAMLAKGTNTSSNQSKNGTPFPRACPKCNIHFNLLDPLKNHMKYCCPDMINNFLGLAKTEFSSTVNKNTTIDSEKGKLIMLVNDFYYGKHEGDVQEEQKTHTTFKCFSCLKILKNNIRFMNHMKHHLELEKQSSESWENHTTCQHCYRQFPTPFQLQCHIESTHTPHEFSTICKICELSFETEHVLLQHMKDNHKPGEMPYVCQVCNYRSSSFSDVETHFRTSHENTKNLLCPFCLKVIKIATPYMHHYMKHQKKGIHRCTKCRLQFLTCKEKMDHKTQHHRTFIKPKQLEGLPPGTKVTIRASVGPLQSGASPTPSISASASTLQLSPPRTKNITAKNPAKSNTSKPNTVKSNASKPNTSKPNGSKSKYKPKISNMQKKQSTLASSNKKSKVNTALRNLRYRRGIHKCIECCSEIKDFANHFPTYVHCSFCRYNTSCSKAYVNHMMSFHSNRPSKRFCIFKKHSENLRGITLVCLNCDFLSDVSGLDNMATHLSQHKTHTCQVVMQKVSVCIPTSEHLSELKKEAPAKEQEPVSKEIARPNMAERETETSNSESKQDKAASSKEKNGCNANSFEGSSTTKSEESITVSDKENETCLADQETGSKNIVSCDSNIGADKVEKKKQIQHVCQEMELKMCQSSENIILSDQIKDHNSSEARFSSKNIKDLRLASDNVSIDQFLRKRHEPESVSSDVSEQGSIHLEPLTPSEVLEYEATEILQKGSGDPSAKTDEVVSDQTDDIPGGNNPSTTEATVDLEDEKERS

| Emax [1] | Activity [2] | Activity [3] | DC50 [4] | Activity [5] | Activity [6] | Activity [7] | Activity [8] | Activity [9] | Activity [10] | SMILES |
| --- | --- | --- | --- | --- | --- | --- | --- | --- | --- | --- |
| 97% | inactive | inactive | 3.1 nM | inactive | inactive | inactive | inactive | inactive | Active | C[C@H]1CN(C(=O)COc2cccc3c2C(=O)N(C2CCC(=O)NC2=O)C3=O)CCN1c1ccc(Nc2cc(-c3ccnc(N4CCn5c(cc6c5CC(C)(C)C6)C4=O)c3CO)cn(C)c2=O)nc1 (stereo not given in full) |
| 95.7% | inactive | Active | 0.6 nM | inactive | inactive | inactive | inactive | Active | Active | C[C@H]1CN(C(=O)CNc2cccc3c2C(=O)N(C2CCC(=O)NC2=O)C3=O)CCN1c1ccc(Nc2cc(-c3ccnc(N4CCn5c(cc6c5CC(C)(C)C6)C4=O)c3CO)cn(C)c2=O)nc1 (stereo not given in full) |

Source: ChEMBL document CHEMBL5338787, “Discovery of Novel Bruton's Tyrosine Kinase PROTACs with Enhanced Selectivity and Cellular Efficacy” (J Med Chem, 2023)
